Compound activity: PubChem, SRMLSC
H69AR growth 86K: blocks growth of human H69AR lung tumor cells; H69AR lung tumor viability, ATP luminescence, 72 h; active compounds read low; viability, % at 10 µM; 85,000 compounds, 6% hits; AID 598;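 active = viability at or below 40%; inactive = viability above 40%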;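 note: multidrug resistant small cell line overexpressing MRP-1 efflux transporter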
Lung fibro prol: blocks proliferation of human lung fibroblasts. LL 47 human lung fibroblast viability, ATP luminescence; active compounds read low. viability, % at 10 µM. 85,000 compounds, 1.1% hits. AID 719;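 active = viability at or below 50% in the single dose screen; inactive = viability above 50%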;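 note: compound exposure lasted 72 h before the ATP readout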
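Test system: LL 47 human lung fibroblasts / Quantity: 1,150 cells in each well / Medium: IMEM growth medium with 15% fetal bovine serum / Incubation: 72 h compound exposure at 37 °C after overnight plating / Detection: CellTiter-Glo luminescence measuring cellular ATP / Read-out: % viability versus median cells-only luminescence / Benchmarks: cell-only wells, no compound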
HUVEC inhibit: inhibitors of human endothelial cell proliferation | AID 648 | HUVEC proliferation, CellTiter-Glo luminescence, 72 h; active compounds read low | viability, % at 10 µM (by protocol) | 86,000 compounds, 1.1% hits;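 active = viability at or below 30%; inactive = viability above 30%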
PTEN del growth: growth suppressors of cells with PTEN tumor suppressor deletion; HCT116 PTEN-null viability, CellTiter-Glo, 60 h; active compounds read low; viability, % at 10 µM; AID 827; 140,000 compounds, 1.2% hits;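 active = viability at or below a set limit, 4 SD under the median of all tested compounds, cut at about 3.7% in these data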;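 note: PTEN knockout HCT116 line with beta catenin targeted HCT116 as companion control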
HCT116 bCat-KO: beta-catenin-lacking colon tumor cell growth suppression; HCT116 beta-catenin knockout viability, CellTiter-Glo, 60 h; active compounds read low; viability, % at 10 µM; 140,000 compounds, 1.5% hits;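 active = viability at or under a set limit, the compound median less 4 SD, cut at about 6% in these data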
Of the large screens only hits and unclear results are named; the others gave an inactive call. The entries come from a sample that favours hits as a whole.

Cc1cc(C)n(-c2ccc(C(=O)Nc3nc4ccccc4s3)cc2)n1	H69AR growth 86K 15
CCCCCCCCCn1c2c(c(=N)c3c1CCC3)CCC2	H69AR growth 86K 8.6, Lung fibro prol 28, HUVEC inhibit 3.9, PTEN del growth 1.6, HCT116 bCat-KO 1.9
CCOC(=O)C1=C(N)Oc2c(c(=O)[nH]c3ccccc23)C1c1ccccc1 (stereo not drawn)	H69AR growth 86K 13
CCCCn1c(SC(C)C(=O)c2ccc(OC)cc2)nc2cc(S(N)(=O)=O)ccc21 (stereo not drawn)	H69AR growth 86K 32.9
COc1cc(OC)c(C#N)c(S(=O)(=O)Cc2ccccc2)c1	none
CCOC(=O)C1CCN(C(=O)c2sc3nc(-c4ccc(F)cc4)cn3c2C)CC1	H69AR growth 86K 35
COc1ccc(-c2cn3cc(C)ccc3n2)cc1OC	H69AR growth 86K 39
CCOC(=O)Cn1c2ccc(OC)cc2c2nc3ccccc3nc21	H69AR growth 86K 23.6
CCOc1cc2[nH]c(=S)n(CCCOC)c(=O)c2cc1OCC	none
CC(=O)Nc1cc(S(=O)(=O)Nc2ccccc2C)c(C)cc1C	none (no result: H69AR growth 86K, Lung fibro prol, HUVEC inhibit)
CCOC(=O)c1cnn(-c2nc(-c3cccc(F)c3)cs2)c1C(F)(F)F	none (no result: H69AR growth 86K, Lung fibro prol, HUVEC inhibit)
COc1ccc(Br)cc1CNC(C)c1ccccc1 (stereo not drawn)	none (no result: H69AR growth 86K, Lung fibro prol, HUVEC inhibit)
N#Cc1ccccc1Cn1c(=O)n(Cc2ccc(C(=O)NCc3ccco3)cc2)c(=O)c2ccccc21	H69AR growth 86K 12, HUVEC inhibit 26
Cc1nonc1OCC(C)(COc1nonc1C)NC(=O)c1ccccc1	none
CCN(CC)c1ccc2cc(-c3nc4ccccc4n3C)c(=O)oc2c1	H69AR growth 86K 20, HUVEC inhibit 21
CC(C)CC(=O)n1sc(NC(=O)c2ccccc2)nc1=O	none (no result: H69AR growth 86K, Lung fibro prol, HUVEC inhibit)
COc1cccc(-c2nnc(NC(=O)C(C)C)o2)c1	none
COc1ccccc1C(=O)N1CCN(c2cccc(C(F)(F)F)c2)CC1	H69AR growth 86K 15
O=C(CS(=O)CC(=O)N(c1cccc(F)c1)C(C(=O)NC1CCCCC1)c1ccco1)Nc1ccc(F)cc1 (stereo not drawn)	none (no result: H69AR growth 86K, Lung fibro prol, HUVEC inhibit)
CC(C)n1c(SCC(=O)Nc2nc3c(s2)CCCC3)nc2c1c(=O)n(C)c(=O)n2C	H69AR growth 86K 34
CCOC(=O)c1cc(CC)sc1/N=C/c1c(O)ccc2ccccc12	none (no result: H69AR growth 86K, Lung fibro prol, HUVEC inhibit)
CC1=[N+]([O-])C(C)(C)C(c2ccc(Br)cc2)=[N+]1[O-]	none (no result: H69AR growth 86K, Lung fibro prol, HUVEC inhibit)
CCOC(=O)c1ccccc1NC(=O)Cn1cnc2c(cnn2C(C)(C)C)c1=O	H69AR growth 86K 37
CC(OC(=O)CCc1nc2ccccc2c(=O)[nH]1)C(=O)c1ccc(C(C)(C)C)cc1 (stereo not drawn)	none (no result: H69AR growth 86K, Lung fibro prol, HUVEC inhibit)
COc1cccc(CN2CCC(C(=O)N3CCN(c4ccccc4F)CC3)CC2)c1OC	none (no result: H69AR growth 86K, Lung fibro prol, HUVEC inhibit)
CCOc1cc(/C=N/NC(=O)Cn2nc([N+](=O)[O-])cc2C)cc(Br)c1OCc1ccccc1C	H69AR growth 86K 0.6, Lung fibro prol 5.9, HUVEC inhibit 3.6, PTEN del growth 2.1, HCT116 bCat-KO 1.5
CCOc1cc2[nH]c(=S)n(CCc3ccc(OC)c(OC)c3)c(=O)c2cc1OCC	H69AR growth 86K 3.0, Lung fibro prol 17, HUVEC inhibit 16
Clc1ncnc2scc(C3COc4ccccc4O3)c12 (stereo not drawn)	H69AR growth 86K 7.0
CC1(C)C(c2ccccn2)=[N+]([O-])C(C)(C)N1O	none
CCOC(=O)CSC1=C(C#N)C(=O)NC(c2ccc(OC)c(OC)c2)S1 (stereo not drawn)	H69AR growth 86K 6.6
CCOc1cc(/C=C2/C(=N)N3C=CSC3=NC2=O)ccc1OCCCOc1ccccc1C	H69AR growth 86K 6.5, Lung fibro prol 32, HUVEC inhibit 18
COc1ccc(OC)c2sc(N3CCCCC3)nc12	Lung fibro prol 46
CCOC(=O)C1=C(N)n2c(s/c(=C\c3ccco3)c2=O)=C(C(=O)OCC)C1c1ccco1 (stereo not drawn)	H69AR growth 86K 27.1, Lung fibro prol 28.8, HUVEC inhibit 28.6
CCOC(=O)N1CCN(C(=O)C2CCN(S(=O)(=O)c3ccc(C)cc3)CC2)CC1	none
COC(=O)COc1ccc(S(=O)(=O)NCc2ccncc2)cc1	HCT116 bCat-KO 1.1
O=C(Nc1ccccc1C(=O)N/N=C/c1ccco1)c1ccc(F)cc1	none (no result: H69AR growth 86K, Lung fibro prol, HUVEC inhibit)
CC(C)c1ccc(C(=O)NCCCN2CCN(CCCNC(=O)c3ccc(C(C)C)cc3)CC2)cc1	PTEN del growth 2.0, HCT116 bCat-KO 1.5 (no result: H69AR growth 86K, Lung fibro prol, HUVEC inhibit)
NS(=O)(=O)c1ccc(Nc2nc(-c3ccc4ccccc4c3)cs2)cc1	H69AR growth 86K 32.0
O=C(Nc1nc2cc3c(cc2s1)OCO3)C1=COCCO1	H69AR growth 86K 25.5
CCCN(CCC)S(=O)(=O)c1ccc(C(=O)Nc2nnc(-c3cc(OC)cc(OC)c3)o2)cc1	H69AR growth 86K 16
Cn1c(-c2c(N)n(CCCc3ccccc3)c3nc4ccccc4nc23)nc2ccccc21	H69AR growth 86K 23
CCOC(=O)N1CCN(c2nc(N(c3ccccc3)c3ccccc3)nc(-n3ccnc3)n2)CC1	H69AR growth 86K 21.0 (no result: PTEN del growth, HCT116 bCat-KO)
O=C1CC(c2ccco2)CC(O)=C1C=Nc1cc(Cl)ccc1O (stereo not drawn)	H69AR growth 86K 5.3
CCN(CCNC(=O)Nc1ccc(Cl)cc1)c1ccccc1	H69AR growth 86K 7.2
NC(=O)CSc1nnc(-c2cc(-c3cccs3)nc3ccccc23)o1	none (no result: H69AR growth 86K, Lung fibro prol, HUVEC inhibit)
CCN(CC)Cc1c(O)ccc2c([N+](=O)[O-])c(C)n(-c3ccc(OC)cc3)c12	H69AR growth 86K 39
Cc1cc(NC(=O)CCc2ccccc2)c([N+](=O)[O-])cc1C	none (no result: H69AR growth 86K, Lung fibro prol, HUVEC inhibit)
COC(CN(C(=O)CCl)C(C(=O)NC1CCCCC1)c1ccc(C)cc1)OC (stereo not drawn)	none (no result: H69AR growth 86K, Lung fibro prol, HUVEC inhibit)
CC1(C)Cc2nc3sc4c(N(CCO)CCO)ncnc4c3cc2CO1	none (no result: H69AR growth 86K, Lung fibro prol, HUVEC inhibit)
Cc1c(O)ccc2c3c(c(=O)oc12)CCCC3	none
CCn1cc(C(=O)OCC(=O)NCc2ccc3c(c2)OCO3)c(=O)c2ccc(C)nc21	H69AR growth 86K 11
O=C(NCC1CCCO1)c1c(O)c2cccc3c2n(c1=O)CCC3 (stereo not drawn)	none (no result: H69AR growth 86K, Lung fibro prol, HUVEC inhibit)
O=C(COC(=O)C1CCN(S(=O)(=O)c2ccccc2)CC1)NC(=O)c1ccc(OC(F)F)cc1	none (no result: H69AR growth 86K, Lung fibro prol, HUVEC inhibit)
C=CCc1cccc(/C=N/NC(=O)CCCNc2ccc(C)cc2)c1O	none (no result: H69AR growth 86K, Lung fibro prol, HUVEC inhibit)
CCN(CC)S(=O)(=O)c1ccc2oc(C(=O)O)c(C)c2c1	none
CCC(C)NC(=S)N(CCc1ccccc1)Cc1cc2cc(OC)c(OC)cc2[nH]c1=O (stereo not drawn)	none (no result: H69AR growth 86K, Lung fibro prol, HUVEC inhibit)
Cc1cc(C)cc(C(=O)N2CC(=O)Nc3ccccc32)c1	H69AR growth 86K 35.4, Lung fibro prol 49.8
CCOC(=O)c1c(NC(=O)CSc2nnc(C)s2)sc2c1CCC(C)C2 (stereo not drawn)	none
COc1cc([N+](=O)[O-])ccc1N/C=C/C(=O)c1cccs1	HUVEC inhibit 29
